Only some compounds are listed: those with a hit (about 1.3% of all), similar ones and a draw of the others.
HKDC1 inh: blocks human hexokinase HKDC1 activity; Q2TB90; 0.16% of 340,000 active; recombinant HKDC1, G6PDH/diaphorase resazurin coupled fluorescence; AID 493160; inhibition, % at 20 µM;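 active means inhibition above about 35% when tested at 20 µM, limit read from the data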
Target sequence (Q2TB90 whole entry, looked up): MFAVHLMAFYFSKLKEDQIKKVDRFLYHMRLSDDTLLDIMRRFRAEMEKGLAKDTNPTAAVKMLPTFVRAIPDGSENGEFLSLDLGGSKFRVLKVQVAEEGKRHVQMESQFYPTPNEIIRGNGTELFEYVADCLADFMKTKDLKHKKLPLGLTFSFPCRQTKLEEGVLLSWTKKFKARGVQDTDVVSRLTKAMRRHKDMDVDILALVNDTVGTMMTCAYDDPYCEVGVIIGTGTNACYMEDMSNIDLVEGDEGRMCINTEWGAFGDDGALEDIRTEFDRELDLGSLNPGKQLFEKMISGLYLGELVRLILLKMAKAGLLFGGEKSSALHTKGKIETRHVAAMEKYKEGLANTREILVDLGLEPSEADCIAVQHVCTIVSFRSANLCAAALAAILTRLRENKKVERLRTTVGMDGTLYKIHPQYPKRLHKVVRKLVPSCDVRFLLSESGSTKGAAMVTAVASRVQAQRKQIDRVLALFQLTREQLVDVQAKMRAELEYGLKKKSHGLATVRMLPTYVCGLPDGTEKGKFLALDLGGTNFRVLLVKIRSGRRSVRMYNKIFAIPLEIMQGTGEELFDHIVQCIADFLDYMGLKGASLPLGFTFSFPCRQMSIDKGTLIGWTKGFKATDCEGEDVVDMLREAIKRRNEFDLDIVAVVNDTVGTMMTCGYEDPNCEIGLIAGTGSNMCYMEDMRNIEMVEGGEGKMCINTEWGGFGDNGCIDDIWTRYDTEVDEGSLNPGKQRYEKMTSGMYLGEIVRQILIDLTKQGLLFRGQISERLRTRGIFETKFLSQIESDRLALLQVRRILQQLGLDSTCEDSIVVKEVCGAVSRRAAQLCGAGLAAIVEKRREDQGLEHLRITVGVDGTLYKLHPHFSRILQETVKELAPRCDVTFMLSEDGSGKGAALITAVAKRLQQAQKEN
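test system = in-house recombinant HK5 (HKDC1) enzyme | amount = HKDC1 at 5 µg/mL | control set = DMSO-enzyme wells negative, buffer-substituted wells positive | compound = one dose of 20 µM, 1% DMSO | schedule = reaction time 90 min, room temperature, protected from light | technique = resorufin fluorescence at 613 nm | reagent = glucose with 1 mM ATP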
G6PDH CS: L. mesenteroides G6PDH inhibition counter-screen. inhibition, % at 5 µM. Purified L. mesenteroides G6PDH, diaphorase/resazurin coupled fluorescence, 45 min. AID 1020. 0.12% of 200,000 active; in the data active means inhibition above about 50%
Diaphorase inh: counter-screen for diaphorase-based assays: diaphorase inhibitors and chemical oxidizers. inhibition, % at 20 µM. 0.69% of 190,000 active. AID 1217. diaphorase resazurin-to-resorufin fluorescence, NADH, 16 min; bacterial (C. kluyveri) enzyme, not human;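 active means primary screen inhibition at 20 µM above a set limit, cut at about 50% in these data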
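System: Bacterial diaphorase enzyme (C. kluyveri) | Incubation: 16-min room-temperature incubation before reading | Benchmarks: No-NADH positive control and DMSO neutral control | Measured by: Resorufin fluorescence 544/590 nm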
PfGluPho inh: PfG6PD (Plasmodium falciparum) enzyme inhibition. PfGluPho enzyme, NADPH resazurin-diaphorase fluorescence. inhibition, % at 20 µM. 0.78% of 350,000 active;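 active means inhibition reaching at least a set limit at 20 µM in the primary screen, cut at about 59% in these data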
Diaph act CS: diaphorase activation or chemical reduction counter-screen; Diaphorase/resazurin coupled assay, resorufin fluorescence, 16 min; hits give high values; 1 = vehicle wells, 0 = NADH-free wells; 0.005% of 190,000 active; activation factor at 20 µM; AID 1229;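 active means diaphorase activity raised at least twofold by the compound at 20 µM; inactive means activation factor below 2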
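Assay system: Purified diaphorase enzyme from Clostridium kluyveri | Amount: Enzyme 0.07 U/mL final | Dosing: Compound 20 µM once, DMSO 1% | Timing: 16 min reaction at room temperature | Detection: Fluorescence, excitation 544 nm and emission 590 nm | Evaluation: Higher resorufin formation from activation or reduction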
TbHK1 inh: blocks Trypanosoma brucei hexokinase 1 activity; recombinant TbHK1, G6PDH-coupled NADH A340; inhibition, % at 10 µM; 0.11% of 220,000 active;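 active means inhibition of 50% or more in the single-dose primary screen; inactive means inhibition below 50%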
PfG6PD confirm: PfG6PD inhibition, single-dose confirmed | shares compounds with PfGluPho inh | recombinant PfGluPho, NADPH-diaphorase-resazurin fluorescence | inhibition, % at 20 µM | 34% of 2,400 active;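 active means inhibition of at least 50% at 20 µM in any single replicate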
Diaphorase 10uM: diaphorase inhibition or oxidation at 10 uM NADPH | shares compounds with PfGluPho inh | diaphorase-coupled resazurin reduction, fluorescence, NADPH 10 uM | inhibition, % at 20 µM | 39% of 820 active | AID 504862;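 active means average inhibition reaching 50% or more with the compound at 20 µM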;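 further: resorufin red fluorescence formed as diaphorase reduces resazurin using NADPH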
Diaph ctr 30uM: inhibits diaphorase or oxidizes, flagging false PfG6PD hits; 29% of 820 active; Diaphorase/resazurin coupled assay, resorufin fluorescence, 30 uM NADPH; shares compounds with PfGluPho inh; AID 504863; inhibition, % at 20 µM;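 active means inhibition averaging 50% or more, tested at 20 µM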
Each line names hits and unclear results; the compound was inactive in the other large screens (follow-up assays come after a bar, where shown).

CCOc1ccc(Nc2nc3cc(S(=O)(=O)N(CC)CC)ccc3o2)cc1	PfGluPho inh 62.5 | PfG6PD confirm inactive
C/C(Cn1nnc([N+](=O)[O-])n1)=N\NC(=O)c1ccc(O)cc1	PfGluPho inh 71 (no result: G6PDH CS, Diaphorase inh, Diaph act CS) | PfG6PD confirm 53 | Diaphorase 10uM inactive | Diaph ctr 30uM inactive
c1ccc(-c2cc3cc4c(cc3cn2)OCO4)cc1	none (no result: G6PDH CS, Diaphorase inh, Diaph act CS, TbHK1 inh)
CN(C)C=Nc1nonc1-c1ccccc1	none (no result: G6PDH CS, Diaphorase inh, Diaph act CS)
Nc1c(N2CCOCC2)cc(Cl)c2nonc12	none
COc1ccccc1N1C(=O)C=C(Sc2nc(C)cc(C)n2)C1=O	PfGluPho inh 79.0 (no result: G6PDH CS, Diaphorase inh, Diaph act CS) | PfG6PD confirm 87.2 | Diaphorase 10uM inactive | Diaph ctr 30uM inactive
Cn1cc(SCC(=O)N2CCCc3ccccc32)c2ccccc21	PfGluPho inh 60 | PfG6PD confirm inactive
CCc1cccc(NC(=O)c2cnn(-c3ccccc3)c2C)c1	none (no result: G6PDH CS, Diaphorase inh, Diaph act CS, TbHK1 inh)
COc1ccc(NC(=O)N2c3ccc(OC)cc3C(C)=CC2(C)C)cc1	none
CCC(=O)OCOc1ccc(/C=C2/CCC(CN(C)C)C2=O)cc1 (stereo not given)	PfGluPho inh 84.1 (no result: G6PDH CS, Diaphorase inh, Diaph act CS, TbHK1 inh) | PfG6PD confirm 56.3 | Diaphorase 10uM inactive | Diaph ctr 30uM inactive
CN1CCc2cccc3c2[C@@H]1Cc1ccc(O)c(O)c1-3	Diaphorase inh 69, PfGluPho inh 89 | PfG6PD confirm 86 | Diaphorase 10uM inactive | Diaph ctr 30uM inactive
O=C(NN=C1CCCC1)c1ccccc1OCCOc1ccccc1	none
COc1ccc(CCN2CC(C(=O)N(C)CCc3cn[nH]c3)CCC2=O)cc1 (stereo not given)	none (no result: G6PDH CS, Diaphorase inh, Diaph act CS, TbHK1 inh)
CCCCNc1c(-c2ccc(OC)c(SC3CCCCC3)c2)nc2ccc(Cl)cn12	none (no result: G6PDH CS, Diaphorase inh, Diaph act CS, TbHK1 inh)
COc1ccc(CC(=O)NNC(=O)COc2ccc(Cl)cc2C)cc1S(=O)(=O)N1CCOCC1	none (no result: G6PDH CS, Diaphorase inh, Diaph act CS, TbHK1 inh)
COc1ccc([N+](=O)[O-])cc1COc1cc(C)cc2oc(=O)cc(-c3ccccc3)c12	PfGluPho inh 86 | PfG6PD confirm inactive
N#Cc1c(N)n[nH]c1-c1cc2c([nH]1)CCCC2	none
CN(C)S(=O)(=O)c1cccc(C(=O)Nc2cc(S(=O)(=O)N3CCOCC3)ccc2N2CCCC2)c1	PfGluPho inh 66 (no result: G6PDH CS, Diaphorase inh, Diaph act CS, TbHK1 inh) | PfG6PD confirm inactive
COc1ccc(NC(=S)NC(NC(=O)c2ccccc2Cl)C(Cl)(Cl)Cl)c([N+](=O)[O-])c1 (stereo not given)	none
O=C(Nc1cc(Cl)ccc1N1CCOCC1)c1ccc2c(c1)OCO2	none (no result: HKDC1 inh, G6PDH CS, Diaphorase inh, Diaph act CS, TbHK1 inh)
CCCCCOc1ccc(C(=O)CCC(=O)NNC(=O)c2ccncc2)cc1	none (no result: G6PDH CS, Diaphorase inh, Diaph act CS, TbHK1 inh)
O=C(Nc1ccccc1)Nc1sccc1-c1nc2ccccc2s1	PfGluPho inh 84 (no result: G6PDH CS, Diaphorase inh, Diaph act CS) | PfG6PD confirm inactive
Cc1cc(C)c2c(=O)n(CC(=O)N3CCC(Cc4ccccc4)CC3)sc2n1	none (no result: HKDC1 inh, PfGluPho inh)
COc1cccc(NC(=O)CN2CCc3ccccc3C2)c1	none (no result: G6PDH CS, Diaphorase inh, Diaph act CS, TbHK1 inh)
COc1ccc2c3c(ccc2c1)C(=O)/C(=C/O)CC3	PfGluPho inh 69 (no result: G6PDH CS, Diaphorase inh, Diaph act CS, TbHK1 inh) | PfG6PD confirm inactive
N#Cc1c(C#N)c(SSc2c(C#N)c(C#N)c(N)n2-c2ccccc2)n(-c2ccccc2)c1N	PfGluPho inh 111 (no result: G6PDH CS, Diaphorase inh, Diaph act CS, TbHK1 inh) | PfG6PD confirm 61 | Diaphorase 10uM inactive | Diaph ctr 30uM inactive
CC(C)(C)c1ccc(OCCn2nc(C(=O)O)c3ccccc3c2=O)cc1	PfGluPho inh 62 (no result: G6PDH CS, Diaphorase inh, Diaph act CS, TbHK1 inh) | PfG6PD confirm inactive
CCCCN1C(=O)C2(OCCCO2)c2cccc(C)c21	none (no result: G6PDH CS, Diaphorase inh, Diaph act CS, TbHK1 inh)
Nc1nc(=S)c2[nH]c(=S)[nH]c2[nH]1	PfGluPho inh 67.2 (no result: G6PDH CS, Diaphorase inh, Diaph act CS, TbHK1 inh) | PfG6PD confirm inactive

From PubChem BioAssay
